Measured values published in ChEMBL document CHEMBL1789904, “Imaging of Plasmodium liver stages to drive next-generation antimalarial drug discovery” (Science, 2011).

Test system: Plasmodium yoelii
Test: NOVARTIS: Antimalarial liver stage activity measured as reduction in Plasmodium yoelii schizont area in HepG2-A16-CD81 cells by immuno-fluorescence, and median schizont size at 10uM compound concentration
Type: functional, organism-based
Details: for IC50: Plasmodium yoelii, HepG2-A16-CD81
Outline: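 Host and parasite nuclei stained with Hoechst 33342, parasites with αPyHSP70 antibody; 25 images per well by high-content imaging; median parasite (schizont) area measured by automated image analysis, ~50 schizonts per experiment, two or more independent experiments.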

Cc1nc([P+](c2ccccc2)(c2ccccc2)c2ccccc2)c(SCc2ccccc2)o1.[O-][Cl+3]([O-])([O-])[O-]
Schizont size: 31.83 um
IC50: 33.5 nM

COc1ccc2[nH]c3ccccc3c(=O)c2c1
Schizont size: 30.27 um
IC50: 135 nM

c1ccc(OCCOc2ccc(Nc3ccnc4cc5ccccc5cc34)cc2)cc1
Schizont size: 18.06 um
IC50: 67.5 nM

CCC1CN2CCc3cc(OC)c(OC)cc3C2CC1CC1NCCc2cc(OC)c(OC)cc21.Cl (stereo not given)
Schizont size: 13.78 um
IC50: 80.2 nM

Cl.OCCNc1nc(Nc2ccccc2)nc2ccccc12
Schizont size: 62.1 um
IC50: 47.9 nM

OC1=C2C(=Nc3ccccc3SC2c2ccccc2)c2ccccc21 (stereo not given)
Schizont size: 28.39 um
IC50: 93.7 nM

COc1cccc(Nc2nc(NCCO)c3ccccc3n2)c1.Cl
Schizont size: 54.9 um
IC50: 62.3 nM

Cc1nc2ccccc2c(O)c1CC=C(Cl)Cl
Schizont size: 43.21 um
IC50: 130 nM

CC(C)(C)C1CCc2[nH]c3ccccc3c(=O)c2C1 (stereo not given)
Schizont size: 22.13 um
IC50: 98.3 nM

CCOc1ccc(N2C(N)=NC(N)=NC2(C)C)cc1.Cl
Schizont size: 35.59 um
IC50: 46.8 nM

Oc1cccc2ccc(Nc3ccccn3)nc12
Schizont size: 30.16 um
IC50: 142 nM

CCCCc1c(C)nc2ccc(Br)cc2c1O
Schizont size: 25.99 um
IC50: 64.7 nM

CCOC(=O)c1cn(CC)c2cc(N(C)CCc3ccc(OC)c(OC)c3)c(F)cc2c1=O
Schizont size: 23.69 um
IC50: 42.1 nM

CC(Oc1ccc(Cl)cc1Cl)c1nc(-c2ccc(NC(=O)c3ccco3)cc2)no1 (stereo not given)
Schizont size: 28.18 um
IC50: 154 nM

COc1ccc2nc(C)cc(Nc3ccc(Oc4ccc5ccccc5c4Cl)c(Cl)c3)c2c1
Schizont size: 31 um
IC50: 114 nM

CC1(C)N=C(N)N=C(N)N1c1ccccc1.Cl
Schizont size: 37.05 um
IC50: 100 nM

c1ccc(-c2csc(Nc3nc4cc5c(cc4s3)OCO5)n2)nc1
Schizont size: 34.44 um
IC50: 78.9 nM

CCCCSc1oc(C)nc1[P+](c1ccccc1)(c1ccccc1)c1ccccc1
Schizont size: 22.13 um
IC50: 82.1 nM

CCOc1ccc(Nc2nc(NCc3ccco3)c3ccccc3n2)cc1
Schizont size: 75.78 um
IC50: 105 nM

Cc1ccc(CSCc2ccc(C(=O)NC3CC3)o2)cc1
Schizont size: 25.36 um
IC50: 47.3 nM

CCCCCCCn1c2c(c(=N)c3ccccc31)CCC2.I
Schizont size: 23.59 um
IC50: 76.5 nM

CC(C)NC(=O)c1cc(NC(=O)c2cccs2)ccc1N1CCc2ccccc2C1
Schizont size: 26.93 um
IC50: 74.8 nM

CCN1C(=O)N(CC)C(NNC(N)=S)C1NNC(N)=S (stereo not given)
Schizont size: 103.75 um
IC50: 68.6 nM

Clc1ccccc1-c1nc([P+](c2ccccc2)(c2ccccc2)c2ccccc2)c(N2CCOCC2)o1
Schizont size: 20.56 um
IC50: 95.6 nM

Cn1ncnc2c(=O)n(C)c(=O)nc1-2
Schizont size: 12.53 um
IC50: 103 nM

C[C@@H]1CCC[C@@H](C[C@H]2Cc3cc(O)cc(O)c3C(=O)O2)O1
Schizont size: 41.96 um
IC50: 112 nM

CN(C)c1oc(-c2ccc(Cl)cc2Cl)nc1[P+](c1ccccc1)(c1ccccc1)c1ccccc1.[I-]
Schizont size: 19.41 um
IC50: 129 nM

Cc1cc(C)nc(NC(=N)Nc2cccc(O)c2)n1
Schizont size: 88.2 um
IC50: 152 nM

COc1ccc2sc(Nc3nc(-c4ccccn4)cs3)nc2c1
Schizont size: 28.91 um
IC50: 159 nM

CCC(C)(C)c1ccc(OCCCC[n+]2cccc(C)c2C)c(C(C)(C)CC)c1.[Br-]
Schizont size: 12.53 um
IC50: 45.5 nM

CC(Oc1ccc(Cl)cc1Cl)c1nc(-c2ccc(NC(=O)c3cccs3)cc2)no1 (stereo not given)
Schizont size: 21.92 um
IC50: 114 nM

CCCCCC[P+](N(CCC)CCC)(N(CCC)CCC)N(CCC)CCC
Schizont size: 30.27 um
IC50: 49.1 nM

Cl.OCCNc1nc(Nc2ccc(F)cc2)nc2ccccc12
Schizont size: 91.12 um
IC50: 136 nM

Cc1ccc2nc3nc4c(C)cccc4c(N)c3cc2c1
Schizont size: 22.23 um
IC50: 47.4 nM

Cc1ccc(-c2cc3nc4c(c(O)n3n2)CCCC4)cc1
Schizont size: 26.41 um
IC50: 75.3 nM

Cc1nc([P+](c2ccccc2)(c2ccccc2)c2ccccc2)c(N2CCCCC2)o1
Schizont size: 25.57 um
IC50: 82.4 nM

Cc1nc2cc(-c3ccc(I)cc3)nn2c(O)c1C
Schizont size: 35.28 um
IC50: 118 nM

CC1(C)N=C(N)N=C(N)N1c1ccc(Oc2ccc(Cl)cc2)c(Cl)c1.Cl
Schizont size: 27.76 um
IC50: 73 nM

Cc1cc(NC(c2cccc(Br)c2)c2ccc3cccnc3c2O)no1 (stereo not given)
Schizont size: 16.28 um
IC50: 147 nM

CCCCCc1ccc(OCCCC[n+]2cccc(C)c2)c(CCCCC)c1.[Cl-]
Schizont size: 23.48 um
IC50: 34.6 nM
